Shown are actives, neighbours in structure and some others; about 3.8% of the full set was active somewhere.
Lipid droplet: modulators of hepatic lipid droplet formation; AML12 mouse hepatocytes, oleate lipid droplets, BODIPY imaging; inhibition, % at 6.5 µM; hit rate 0.4% among 240,000; AID 1656;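 active = lipid droplet intensity inhibited by at least 50%, with more than 500 cells counted; inconclusive = wells with under 300 cells, treated as cytotoxic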
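material = mouse AML12 hepatocyte cell line, fixed after treatment | also added = 100 µM oleic acid challenge | doses = compound at 6.5 µM only | schedule = overnight exposure | technique = Image-based BODIPY and DAPI two-channel analysis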
HCV NS3 hel inh: inhibitors of Hepatitis C virus NS3 helicase; NS3 helicase DNA unwinding, Cy5 molecular beacon fluorescence; inhibition, % at 10.9 µM; hit rate 0.56% among 290,000; AID 1800;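 active = inhibition above the mean of all tested compounds plus 3 SD, set per campaign, cut at about 35% in these data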
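Material: hepatitis C virus NS3 helicase domain fragment enzyme; measured by: Cy5 fluorescence, 0 and 60 min reads; control set: DMSO and thioflavine S; incubation: 60 min unwinding reaction at 25 °C after ATP addition; read-out basis: % inhibition from 60/0 min fluorescence ratio, DMSO 0%, thioflavine S 100%; repeats: singlicate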
HSP90 refold inh: HSP90 refolding inhibition in rabbit reticulocyte lysate; luciferase refolding luminescence, 3 h; hit rate 0.91% among 290,000; inhibition, % at 5.6 µM;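 active = inhibition above the screen-wide mean plus 3 SD, computed separately per campaign, cut at about 16% in these data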;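 also: inhibitors lower the luminescence because luciferase stays unfolded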
HSF1 activator: increases HSF-1 driven luciferase reporter signal; NIH3T3-HGL HSF-1 luciferase reporter, MG132, 8 h; 100% = twice DMSO control signal; activation, % at 9 µM; hit rate 1.7% among 300,000;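 active = mean replicate activation of at least 50% with a set share of replicates each reaching 50%; inconclusive = only one of those two conditions met; inactive = mean below 50% and too few replicates reaching it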
HSF1 inh: HSF1 inhibition; NIH3T3-HGL HSE-luciferase, MG132-induced, luminescence 8 h; active compounds read low; activity change, negative = inhibition, % at 7.5 µM (by protocol); hit rate 0.77% among 300,000; AID 2098;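 active = more than half of replicate wells show activity change below -50%, luminescence cut by over half; inconclusive = some wells, but at most half, below -50%; inactive = no replicate well below -50%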;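 also: luciferase reports HSF-1 transcriptional activity via heat shock element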
Each line names hits and unclear results; the compound was inactive in the other large screens.

CC(C)CN=C(NS(=O)(=O)c1ccccc1)C(Cl)(Cl)Cl	HSF1 inh -74
Cc1cccc(Nc2ccccc2C(=O)O)c1C	none
O=C(OCc1csc(-c2ccccc2)n1)c1cccs1	HSF1 activator 91.4 (no result: Lipid droplet)
COc1ccccc1CCNC(=O)C(=O)Nc1cc2c3c(c1)CC(=O)N3CCC2	none (no result: Lipid droplet, HCV NS3 hel inh, HSP90 refold inh)
CCOc1ccc(NCc2nnc(SCc3ccc(Cl)cc3)n2-c2ccccc2)cc1	none
COc1ccc(-n2nc(C(=O)NCC(=O)N3CCCC(C)C3)c3ccccc3c2=O)cc1Cl (stereo not drawn)	none
O=C(O)/C(=C\c1ccc2ccccc2c1)c1cccc2ccccc12	none (no result: Lipid droplet, HCV NS3 hel inh, HSP90 refold inh)
O=C(CCl)Nc1ccc(N=Nc2ccccc2)cc1	HSF1 activator 68
CSCC[C@H](NC(=O)c1ccco1)c1nnc2ccccn12	none
CCCc1[nH]nc2c1C(c1ccc(OC)cc1OC)C(C#N)=C(N)O2 (stereo not drawn)	HSF1 activator 63
COn1c(-c2ccccc2)nc2c1CCc1c-2no[n+]1[O-]	none
O=C(Nc1ccc(N2CCCC2)c(Cl)c1)c1cccs1	HSF1 activator 82
CN(C)/C=C1\C(=O)ON=C1c1ccccc1	none
CCc1ccc2c(c1)C(c1ccc([N+](=O)[O-])cc1)=NNC(c1ccc(F)cc1)=N2	HSF1 activator 59
Cc1nc(SCC(=O)NCC2CCCO2)[nH]c(=O)c1C (stereo not drawn)	HSF1 inh -56 (no result: Lipid droplet, HCV NS3 hel inh, HSP90 refold inh)
O=C(O)/C=C/C(=O)Nc1cc(F)ccc1F	HSF1 inh -71.5 (no result: Lipid droplet)
Cc1cccc2cc(CN(Cc3ccccc3)C(=S)NCCCN(C)C)c(=O)[nH]c12	HSF1 inh -74
CCCN1C2CCCC1CC(NC(=O)c1cc(OC)cc(OC)c1)C2 (stereo not drawn)	none
Cc1ccc(NC2=CC(=O)C(=O)c3ccccc32)cc1	HSF1 activator 80
Cc1ccc(NC(=O)C2CCCN2C(=O)OCc2ccccc2)c(O)c1 (stereo not drawn)	none
Cc1ccc(CNc2c(C=O)c(=O)[nH]c3ccccc23)cc1	HSF1 activator 63
CCN(CC)c1ccc(C(=S)N2CCN(c3ccccc3)CC2)cc1	none (no result: Lipid droplet)
N#C/C(=C/c1ccc(N2CCCCCC2)o1)c1cccc(F)c1	HSF1 activator 80.7
COc1ccc([C@H]2/C=C\CN(Cc3ccc(N(C)C)cc3)[C@@H](C)C(=O)N2Cc2ccc(F)cc2)cc1	none (no result: Lipid droplet, HCV NS3 hel inh, HSP90 refold inh, HSF1 activator)
COc1ccc(C(=O)Nc2nc3ccccc3s2)cc1OC	HSF1 activator 71
Cc1ccc(C(=O)N2c3ccccc3CC2C)o1 (stereo not drawn)	HSF1 activator 54
COc1ccc(/C=C/c2nc3ccccc3n2Cc2ccccc2OC)cc1	HSF1 activator 67.7
C#CCn1cc(/C=N/Nc2nc3ccccc3[nH]2)c2ccccc21	HSF1 activator 370
CC(=O)N(C)C1=C(O)c2ccccc2C(=O)C1=O	HSF1 inh -90 (no result: Lipid droplet)
COc1ccc2cc(C(=O)C3CCCN(C(=O)/C=C/c4ccccn4)C3)ccc2c1 (stereo not drawn)	none
C/C(=N\NC(=O)c1ccccn1)C12CC3CC(CC(C3)C1)C2	none (no result: Lipid droplet)
COc1ccc(C(=O)c2ccc([N+](=O)[O-])cc2Cl)cc1	none
CN(C)c1cc(-c2ccccc2)nc(-c2ccccc2)n1	none
COc1ccc(-c2cc(C(=O)N3CCN(c4ncccn4)CC3)c3ccccc3n2)c(OC)c1	none
C/C(N)=C(/C#N)C(=O)CN1C(=O)NC(Cc2c[nH]c3ccccc23)C1=O (stereo not drawn)	none (no result: Lipid droplet)
COC(=O)c1cc(COc2ccc3c4c(c(=O)oc3c2)CCC4)c(C)o1	none
C/C(=N/NC(=O)c1ccoc1C)C12CC3CC(CC(C3)C1)C2	HSF1 activator 59.3
Cc1cccn2c(=O)c3cc(C(=O)NCCc4ccccc4)c(=N)n(Cc4ccco4)c3nc12	none
Cc1ccc(N2CC(C(=O)Nc3nc4ccc(S(C)(=O)=O)cc4s3)CC2=O)cc1 (stereo not drawn)	HSF1 inh -80.0
O=C(NCC(=O)N1CCCCC1)c1ccc2ccccc2c1	none
Cc1cccc(C)c1OCC(=O)N=Nc1c(O)[nH]c2ccc(Br)cc12	none
Cc1nc2cc(NC(=O)Nc3cccc([N+](=O)[O-])c3)ccc2n1C	HSF1 activator 54
COc1ccc2nc(NC(=O)c3ccccc3O)sc2c1	HSF1 activator 103
CCOC(=O)c1ccc(N=Nc2c(C)[nH]n(-c3ccccc3)c2=O)cc1	none
COC(=O)c1ccc(C(=O)OC)c(NC(=O)C(C)(C)C)c1	HSF1 activator 67
Cn1cccc1C(=O)OCc1csc(-c2ccccc2)n1	HSF1 activator 63.4 (no result: Lipid droplet)
O=C(O)CC[C@@H](C(=O)O)N1C(=O)c2ccccc2C1=O	none (no result: HCV NS3 hel inh, HSP90 refold inh)
C=CCN(CC=C)C(=S)NC(=O)Cc1cccc2ccccc12	none
Cc1cc(C(=O)NC2CCCN(Cc3ccc(Cl)cc3)C2)n(C)n1 (stereo not drawn)	HSF1 inh -85
Cc1ccc2nc(-c3ccc4c(c3)OCCO4)cc(C(=O)O)c2c1	HSF1 activator 52
CC(C)Cc1ccc(/C=C/C(=O)N2CCCCC2)cc1	HSF1 activator 58
COc1ccc2c(c1)c(/C=N/Nc1nc3ccccc3[nH]1)c(C)n2C	Lipid droplet inconclusive, HSF1 activator 206
Cc1ccc(CNC(=O)COc2ccc(S(=O)(=O)N3CCCC3)cc2)cc1	none
O=C(O)c1cc(-c2c[nH]c3ccccc23)nc2ccc3ccccc3c12	HSF1 inh -68
O=C(Nc1ccc2c(c1)OCCO2)c1cc(F)c(F)cc1Cl	none
CC(=O)c1ccc(NC(=O)CC2Nc3cccc4cccc(c34)NC2=O)cc1 (stereo not drawn)	none
COc1ccc(-c2cn3ccccc3n2)cc1[N+](=O)[O-]	HSF1 activator 55
N#Cc1cccc(NCC(=O)Nc2ccc3c(c2)OCCO3)c1	HSF1 activator 68
Cn1c(CNC(=O)CNC(=O)c2ccc(F)cc2)cc(=O)n(C)c1=O	none
Cc1nn(-c2ccccc2)c(C)c1C(=O)NCc1ccccc1F	none
COC(=O)[C@@H]1CCCN1C(=O)CCc1nnc(C2CCCCC2)o1	none
O=C(CNS(=O)(=O)c1cccc(Cl)c1)OCc1csc(-c2ccccc2)n1	none
Cc1cccc(OCC(=O)OC2CCN(C)CC2)c1	HSF1 inh -55
COc1cc(C2NC(=S)NC(C)=C2C(=O)Nc2ccc(C)cc2)ccc1O (stereo not drawn)	HSF1 activator 84
CCCCCCCNC(=O)C1(CC2CC(c3ccc(Cl)cc3)=NO2)CCN(C(=O)c2ccccc2)CC1 (stereo not drawn)	none
COc1ccc(S(=O)(=O)NCCCn2ccnc2)cc1Cl	none
COc1ccc(C(=O)N/C(=C\c2cccs2)c2nc3ccccc3[nH]2)cc1OC	HSF1 inh -60 (no result: Lipid droplet)
CCCNC(=O)c1ccc(N2CCC3(CC2)CC(c2cccc(Br)c2)=NO3)c(NC(=O)c2c(Cl)cccc2Cl)c1	none (no result: Lipid droplet, HCV NS3 hel inh, HSP90 refold inh)
